# Screening data (PubChem)
# Shown are actives, neighbours in structure and some others; about 3.7% of the full set was active somewhere.
# WT yeast gro inh – growth inhibition of WT yeast, mitochondrial fusion screen | mitochondrial fusion phenotypic screen, WT strain | inhibition, % at 10 µM | hit rate 2.1% among 190,000 | AID 1362; in the data active means inhibition above about 58%; tested in S. cerevisiae
# eIF4E 4G PPI – inhibitors of eIF4E and eIF4G interaction in translation initiation; P63073+Q04637; TR-FRET eIF4E-eIF4GI(517-606) binding, 2 h; inhibition, % at 21.7 µM; hit rate 0.37% among 220,000; AID 782;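 further: 0% = full FRET control wells and 100% = background wells lacking eIF4GI fragment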
# EBV gp42 inh – blocks Epstein-Barr virus glycoprotein 42 binding; hit rate 0.42% among 220,000; inhibition, % (tested at 21.74 µM); Q1HVG2; AID 1085; Fluorescence polarization binding assay, mP read-out; in the data active means inhibition above about 50%
# Target sequence (Q1HVG2 whole entry, looked up): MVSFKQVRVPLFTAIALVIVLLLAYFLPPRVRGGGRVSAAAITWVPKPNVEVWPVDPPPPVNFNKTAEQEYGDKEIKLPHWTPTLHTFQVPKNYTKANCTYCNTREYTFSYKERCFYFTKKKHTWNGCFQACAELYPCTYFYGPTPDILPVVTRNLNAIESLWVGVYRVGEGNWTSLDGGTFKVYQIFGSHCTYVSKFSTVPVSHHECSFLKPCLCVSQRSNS
# 14-3-3 Bad inh – disrupts binding of bovine 14-3-3 zeta to phospho-Bad peptide; P63103; TR-FRET 14-3-3zeta/Dy647-pBad peptide displacement, 1 h; inhibition, % at 21.7 µM; hit rate 0.71% among 220,000;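 active means inhibition above about 70%, limit read from the data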;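 further: 0% = full 14-3-3 plus peptide FRET controls and 100% = background without 14-3-3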
# p47phox inh – inhibitors of human p47phox binding. p47phox/p22phox peptide binding, fluorescence polarization, 2 h. hit rate 0.53% among 220,000. inhibition, % at 24.7 µM;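 further: 0% = p47phox with labelled peptide and 100% = labelled peptide alone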
# RBBP9 inh – blocks human serine hydrolase RBBP9; O75884; recombinant RBBP9, FP-Rh probe fluorescence polarization; inhibition, % at 7.94 µM; hit rate 0.2% among 220,000; AID 1515;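 active means inhibition above the campaign mean of all tested compounds plus 3 SD, cut at about 14% in these data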;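 further: plate controls were DMSO wells with RBBP9 for no effect and wells lacking RBBP9 protein for full effect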
# Target sequence (O75884 whole entry, looked up): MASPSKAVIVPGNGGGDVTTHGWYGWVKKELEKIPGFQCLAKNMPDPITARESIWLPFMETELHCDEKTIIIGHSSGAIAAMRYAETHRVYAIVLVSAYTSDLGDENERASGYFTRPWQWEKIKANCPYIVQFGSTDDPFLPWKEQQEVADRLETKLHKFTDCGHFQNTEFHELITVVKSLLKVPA
#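 Controls: DMSO-treated enzyme wells and wells lacking RBBP9 | Material: RBBP9 protein | Technique: Fluorescence polarization | Replication: Single well per compound, no replicates | Buffer or medium: Tris-NaCl-Pluronic buffer, pH 8.0 | Timing: 30 min compound preincubation, 45 min probe labeling, 25 °C | Read-out basis: Percent inhibition from mP, scaled between DMSO and no-protein wells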
# * marks the source's active call; other numbers are inactive results; . = no result given; [ ] = dose if it differs, or a comment.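 How the source made its calls, unless noted: active means inhibition above about 30% (limit read from the data); inactive means the rest.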
SMILES,WT yeast gro inh,eIF4E 4G PPI,EBV gp42 inh,14-3-3 Bad inh,p47phox inh,RBBP9 inh
CCOc1ccc(N/C(N)=N/c2nc(CSc3nnnn3-c3ccccc3)cc(=O)[nH]2)cc1,.,-1,-13,2,2,-11
O=C(c1cccc(Br)c1)c1conc1C(=O)c1ccco1,67*,3,-13,-8,-29,-6
COCCn1c(SCC(=O)N2CCCc3ccccc32)nc2ccccc2c1=O,10,8,-14,1,68*,3
Cc1ccccc1Nc1scc(-c2ccc(Cl)cc2)[n+]1-c1ccccc1C,59*,1,3,1,-1,-8
N#Cc1ccc(-c2cccnc2)nc1SCc1ccc(Cl)c(Cl)c1,75*,3,0,27,10,-7
CN(C)c1ccc(C(=O)Nc2nc3c(s2)CCCC3)cc1,22,6,-2,-3,-9,1
COc1ccc(OC)c(NC(=O)COC(=O)Cc2ccc(Br)cc2)c1,67*,-1,-13,5,-5,-5
Cc1cc(Br)ccc1OCCCCN1CCCCC1,32,-2,-15,27,48*,5
N#Cc1nccnc1N1CCN(C(=O)Nc2ccccc2)CC1,.,-1,-2,-5,-10,4
CNC(=O)NNC(=O)c1nc(-c2ccccc2)c(C)o1,.,8,-6,-7,-2,-14
S=C(NCc1ccccc1)N1CCN(Cc2ccc3c(c2)OCO3)CC1,60*,-1,-11,-2,-7,-8
CCc1nnc(NC(=O)Cc2ccc(OCc3c(C)noc3C)cc2)s1,0,65*,-20,-6,-11,1
Cc1cc(Br)ccc1NC(=O)CN1C(=O)C2C3CC(c4ccccc4)C(C3)C2C1=O (configuration not stated),78*,9,0,32,-17,-9
O=C(O)CC1(CC(=O)Nc2ccc3c(c2)OCCCO3)CCCCC1,.,-2,4,-11,-4,-7
CC1(C)C2CCC(C2)C1(C)NC(=O)CNC1CCCCC1 (configuration not stated),-3,1,-15,17,-4,-2
O=C(NN1C(=O)/C(=C/C=C/c2ccco2)SC1=S)c1ccncc1,.,37*,-9,71*,-84,6
CCN(CC)S(=O)(=O)c1ccc(OC)c(NC(=O)CSc2cc(Cl)ccc2Cl)c1,11,18,-2,-4,-131,-14
Cc1ccc(-c2nc(CN(Cc3c(C)nn(C)c3C)C(C)C)c(C)o2)o1,3,0,0,-4,-6,-9
Cc1nn(C)cc1/C=C/C(=O)c1ccccc1,13,0,20,-12,-14,-4
O=C(Nc1ccc(Br)cc1)Nc1ccccc1Cl,.,0,-15,-1,-16,1
NS(=O)(=O)c1ccc(NNC(=O)c2ccc(F)cc2F)cc1,.,2,-23,0,-9,5
Cc1ccc(S(=O)(=O)N(Cc2ccccc2)Cc2ccco2)cc1,76*,5,-15,-3,-10,-9
COc1cccc(C2NC(=S)NC3=C2CCc2ccccc23)c1 (configuration not stated),6,-3,-37,-3,-24,-6
Fc1ccccc1Sc1ccccc1CNC1=NCCN1,80*,-5,-31,6,-6,-5
C=CCS/C(N)=N\N=C\c1c(O)ccc2ccccc12,.,9,8,-8,-9,-2
S=c1[nH]nc(-c2ccco2)n1/N=C/c1ccc(Cl)cc1Cl,41,49*,-15,16,0,-7
COc1ccccc1CNc1nc(-c2cc(C)n(C)c2C)cs1,10,47*,2,96*,46*,-5
CC1CN(c2nc3ccccc3nc2C(C#N)C(=O)NCc2ccc3c(c2)OCO3)CC(C)O1 (configuration not stated),15,-4,71*,-7,-14,-10
O=c1cc(N=Nc2ccc(Cl)cc2)[nH]c(=O)[nH]1,.,0,-4,-1,-8,2
